# Experimental data from ChEMBL document CHEMBL5120805, “Autoxidation of a C2-Olefinated Dihydroartemisinic Acid Analogue to Form an Aromatic Ring: Application to Serrulatene Biosynthesis” (2022).
# Legend:
# Format in all cases: functional
# Staphylococcus aureus = assay: Antimicrobial activity against Staphylococcus aureus JE2 ssessed as reduction in bacterial growth and measured for 24 hrs by resazurin dye based broth microdilution method
# How it was run: (§1)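 Overnight cultures diluted to ~1 × 10^5 CFU/mL and exposed to compounds (DMSO stocks at 10 mg/mL) over 0.048–100 μg/mL final. Incubated standing in lysogeny broth at 37 °C for 24 h. Resazurin then added, 1 h further incubation, and MIC read from colour change.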
# Cryptococcus neoformans = assay: Antimicrobial activity against Cryptococcus neoformans H99 assessed as reduction in […] growth and measured for 48 hrs by resazurin dye based broth microdilution method
# How it was run: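 Cells from overnight growth diluted to ~1 × 10^5 CFU/mL in sabouraud dextrose broth. Compounds from 10 mg/mL DMSO stocks tested at 0.048–100 μg/mL. Plates incubated standing at 37 °C for 48 h, then resazurin added for a further 24 h. MIC taken from colour change.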
# Pseudomonas aeruginosa = assay: Antimicrobial activity against Pseudomonas aeruginosa PA14 assessed as reduction in bacterial growth and measured for 24 hrs by resazurin dye based broth microdilution method; how it was run: as §1
Molecule,MIC (Staphylococcus aureus) [µg/mL],MIC (Cryptococcus neoformans) [µg/mL],MIC (Pseudomonas aeruginosa) [µg/mL]
C#COC(=O)[C@H](C)[C@@H]1CC[C@@H](C)[C@@H]2CCC(C)=C[C@@H]21,> 100,> 100,> 100
CC(=O)OCCC[C@H](C)[C@@H]1CC[C@@H](C)[C@@H]2C[C@@H](O)C(C)=C[C@@H]21,> 100,25,> 100
CC(C)=CC=C[C@H](C)[C@@H]1CC[C@@H](C)c2ccc(C)cc21,> 100,> 100,> 100
CC1=C[C@H]2[C@@H](C=C1)[C@H](C)CC[C@H]2[C@@H](C)C(=O)O,> 100,100,> 100
COC=C[C@H](C)[C@@H]1CC[C@@H](C)[C@@H]2CCC(C)=C[C@@H]21 (mixture of isomers),12.5,50,> 100
CC1=C[C@H]2[C@@H](CC1)[C@H](C)CC[C@H]2[C@@H](C)CCC=O,> 100,> 100,> 100
CC1=C[C@H]2[C@@H](C=C1)[C@H](C)CC[C@H]2[C@@H](C)C=O,> 100,> 100,> 100
CO[C@@H]1[C@@H](OC(N)=O)[C@@H](O)[C@H](Oc2ccc3c(O)c(NC(=O)c4ccc(O)c(CC=C(C)C)c4)c(=O)oc3c2C)OC1(C)C [NOVOBIOCIN],< 0.19,,
CC(=O)OCCC[C@H](C)[C@@H]1CC[C@@H](C)[C@@H]2CCC(C)=C[C@@H]21,> 100,12.5,> 100
CC(C)=CCC[C@H](C)[C@@H]1CC[C@@H](C)c2ccc(C)cc21,> 100,> 100,> 100
C[C@@H]1[C@H](O)[C@@H](C)/C=C/C=C/C=C/C=C/C=C/C=C/C=C/[C@H](O[C@@H]2O[C@H](C)[C@@H](O)[C@H](N)[C@@H]2O)C[C@@H]2O[C@](O)(C[C@@H](O)C[C@@H](O)[C@H](O)CC[C@@H](O)C[C@@H](O)CC(=O)O[C@H]1C)C[C@H](O)[C@H]2C(=O)O [AMPHOTERICIN B],,< 0.048,
Cc1ccc2c(c1)C([C@@H](C)CO)=CC[C@H]2C,100,50,> 100
CC1=C[C@H]2[C@@H](CC1)[C@H](C)CC[C@H]2[C@@H](C)C(=O)O,100,25,> 100
GENTAMICIN,6.25,6.25,0.39
CC1=CC2=C([C@@H](C)C(=O)O)CC[C@@H](C)[C@@H]2CC1,> 100,> 100,> 100
CC1C[C@@H]2OO[C@H]1[C@@H]1[C@H]([C@@H](C)C(=O)O)CC[C@@H](C)[C@@H]12 (stereo partly specified),> 100,> 100,> 100
CC1=C[C@H]2[C@@H](CC1)[C@H](C)CC[C@H]2[C@@H](C)CCCO,12.5,> 100,> 100
C[C@@H]1CC[C@H]2[C@@H](C)C(=O)O[C@@H]3O[C@@]4(C)CC[C@@H]1[C@]32OO4 [ARTEMISININ],> 100,100,> 100
CC1=C[C@H]2[C@@H](C=C1)[C@H](C)CC[C@H]2[C@@H](C)CO,50,25,> 100
Cc1ccc2c(c1)[C@H]([C@@H](C)CO)CC[C@H]2C,> 100,≥ 100,> 100
CC1=C[C@H]2[C@@H](CC1)[C@@H]([C@H](C)C(=O)OCc1cn(CCOCCOCCOCNS(=O)(=O)c3ccc(C4=c5cc6c7c(c5Oc5c4cc4c8c5CCCN8CCC4)CCC[N+]=7CCC6)c(S(=O)(=O)[O-])c3)nn1)CC[C@@H]2C,> 50,> 50,> 50
Cc1ccc2c(c1)[C@H]([C@@H](C)C=O)CC[C@H]2C,> 100,100,> 100
CC1=C[C@H]2[C@@H](CC1)[C@H](C)CC[C@H]2[C@@H](C)C=O,> 100,12.5,> 100
Cc1ccc2c(c1)[C@H]([C@@H](C)C(=O)O)CC[C@H]2C,> 100,100,> 100
O=C(O)c1cn(C2CC2)c2cc(N3CCNCC3)c(F)cc2c1=O [CIPROFLOXACIN],12.5,,< 0.04
COC=CC[C@H](C)[C@@H]1CC[C@@H](C)[C@@H]2CCC(C)=C[C@@H]21 (mixture of isomers),> 100,> 100,> 100
CC1=C[C@H]2[C@@H](C=C1)[C@H](C)CC[C@H]2[C@@H](C)CCCO,50,> 100,> 100
